According to ChEMBL document CHEMBL4480372, “Design, synthesis, and in vitro and in vivo characterization of 1-{4-[4-(substituted)piperazin-1-yl]butyl}guanidines and their piperidine analogues as histamine H3 receptor antagonists” (Medchemcomm, 2019):
Calls of active or inactive are those of the source. The calls are words filed in the database; no cut-off is given here.

Columns and labels:
Histamine H1 receptor [1] = biological target: T1, Histamine H1 receptor (Cavia porcellus, UniProt P31389); experiment: Antagonist activity at histamine H1 receptor in guinea pig ileum preincubated for 10 mins followed by histamine addition during 30 mins equilibration period with washing every 10 mins; details: read-out: pA2 (converted)
T1 sequence (P31389 whole entry): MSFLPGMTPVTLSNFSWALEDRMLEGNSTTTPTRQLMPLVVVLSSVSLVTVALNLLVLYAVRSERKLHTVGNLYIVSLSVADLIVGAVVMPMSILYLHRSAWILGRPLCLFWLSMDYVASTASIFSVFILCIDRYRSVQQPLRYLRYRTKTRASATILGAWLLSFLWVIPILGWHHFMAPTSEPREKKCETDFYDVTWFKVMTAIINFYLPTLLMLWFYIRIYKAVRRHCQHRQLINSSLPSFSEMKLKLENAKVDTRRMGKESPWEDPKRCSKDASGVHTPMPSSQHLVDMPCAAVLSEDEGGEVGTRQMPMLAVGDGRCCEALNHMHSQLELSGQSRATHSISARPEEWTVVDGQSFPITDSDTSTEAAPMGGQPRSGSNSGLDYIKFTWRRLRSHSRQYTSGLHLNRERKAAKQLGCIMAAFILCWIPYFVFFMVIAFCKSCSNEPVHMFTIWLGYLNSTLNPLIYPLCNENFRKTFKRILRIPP

Histamine H3 receptor [2] = biological target: T2, Histamine H3 receptor (Cavia porcellus, UniProt Q9JI35); experiment: Antagonist activity at histamine H3 receptor in guinea pig jejunum assessed as effect on […] inhibition of electrically evoked contraction treated 20 mins after […]; format: tissue-based; details: read-out: pA2 (converted)
T2 sequence (Q9JI35 whole entry): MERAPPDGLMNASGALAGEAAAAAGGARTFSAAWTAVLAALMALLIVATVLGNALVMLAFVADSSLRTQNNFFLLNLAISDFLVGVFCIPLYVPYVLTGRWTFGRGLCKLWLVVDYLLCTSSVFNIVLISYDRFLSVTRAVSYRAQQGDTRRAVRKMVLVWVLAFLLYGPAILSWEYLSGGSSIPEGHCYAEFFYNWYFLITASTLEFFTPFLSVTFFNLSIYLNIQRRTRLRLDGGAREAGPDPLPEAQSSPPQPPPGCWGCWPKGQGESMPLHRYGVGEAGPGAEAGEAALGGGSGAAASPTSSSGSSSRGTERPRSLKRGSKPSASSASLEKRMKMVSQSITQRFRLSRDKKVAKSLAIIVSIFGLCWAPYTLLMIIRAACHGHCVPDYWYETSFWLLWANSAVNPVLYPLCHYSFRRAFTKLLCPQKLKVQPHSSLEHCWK
Summary of the method: (§1)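 Guinea pig jejunum segments (2 cm) were electrically stimulated between platinum electrodes in Krebs buffer gassed with 95% O2/5% CO2 at 37 °C, with isotonic recording under 1.0 g tension. […] After 20 min, cumulative half-log (R)-α-methylhistamine concentration-response curves were recorded until the response stopped changing.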

[3] = biological target: Histamine H1 receptor (Cavia porcellus) (UniProt P31389); experiment: (§2) Antagonist activity at histamine H1 receptor in guinea pig ileum preincubated for 10 mins followed by histamine addition during 30 mins equilibration period with washing every 10 mins; format: tissue-based
Sequence of Histamine H1 receptor (Cavia porcellus) (P31389 whole entry): as the sequence (P31389 whole entry) above

Rattus norvegicus [4] = experiment: Reduction in food consumption in Lewis rat at 3 mg/kg, sc administered daily for 5 days relative to control
[5] = biological target: Histamine H3 receptor (Rattus norvegicus) (UniProt Q9QYN8); experiment: Antagonist activity at rat histamine H3 receptor assessed as reduction in dopamine level in rat cortex at 3 mg/kg, sc administered for 5 consecutive days measured at 24 hrs post last dose by RIA or ELISA method; format: organism-based
Sequence of Histamine H3 receptor (Rattus norvegicus) (Q9QYN8 whole entry): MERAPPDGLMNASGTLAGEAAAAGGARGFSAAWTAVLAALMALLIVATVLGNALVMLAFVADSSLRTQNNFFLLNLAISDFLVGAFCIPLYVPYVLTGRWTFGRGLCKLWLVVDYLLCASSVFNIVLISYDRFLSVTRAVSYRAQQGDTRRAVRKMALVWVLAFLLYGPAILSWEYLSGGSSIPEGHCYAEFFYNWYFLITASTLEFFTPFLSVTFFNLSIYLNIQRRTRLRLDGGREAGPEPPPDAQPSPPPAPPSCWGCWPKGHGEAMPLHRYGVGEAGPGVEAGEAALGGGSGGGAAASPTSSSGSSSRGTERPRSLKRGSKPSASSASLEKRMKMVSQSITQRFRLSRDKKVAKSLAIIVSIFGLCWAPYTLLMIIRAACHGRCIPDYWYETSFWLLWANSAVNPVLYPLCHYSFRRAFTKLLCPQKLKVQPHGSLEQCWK
Summary of the method: (§3)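 Male rats aged 9-10 weeks (Wistar or Lewis, n = 8) received 3 mg kg⁻¹ per day s.c. for 5 days. Saline-dosed and ciproxifan-dosed groups were included. Rats were killed 24 h after the last injection. The cerebral cortex was dissected, frozen in liquid nitrogen, stored at -80 °C and homogenized in 3 volumes of water. Dopamine, noradrenaline and serotonin were measured by RIA; histamine by ELISA.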

Histamine H4 receptor = Histamine H4 receptor (Homo sapiens, UniProt Q9H3N8); experiment: Displacement of [3H]histamine from human recombinant histamine H4 receptor expressed in CHO cell membranes after 1 hrs by liquid scintillation counting analysis
Sequence of Histamine H4 receptor (Q9H3N8 whole entry): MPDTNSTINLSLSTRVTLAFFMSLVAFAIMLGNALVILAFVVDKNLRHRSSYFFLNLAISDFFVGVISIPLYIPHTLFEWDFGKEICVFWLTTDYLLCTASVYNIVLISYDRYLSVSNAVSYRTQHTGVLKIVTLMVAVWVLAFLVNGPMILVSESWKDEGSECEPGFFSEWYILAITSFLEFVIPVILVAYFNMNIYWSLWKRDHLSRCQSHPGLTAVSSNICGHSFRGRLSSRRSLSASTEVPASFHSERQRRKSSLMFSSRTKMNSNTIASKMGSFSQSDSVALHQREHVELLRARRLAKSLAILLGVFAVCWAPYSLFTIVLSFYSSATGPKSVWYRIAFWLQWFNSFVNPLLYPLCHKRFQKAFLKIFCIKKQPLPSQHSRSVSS

Rattus norvegicus [6] = experiment: Effect on cerebral HNMT activity in rat at 3 mg/kg, sc administered for 5 consecutive days measured at 24 hrs post last dose by radioisotopic assay; format: functional, organism-based
Summary of the method: (§4)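 Cortex from rats given 3 mg kg⁻¹ per day s.c. for 5 days (n = 8) was taken 24 h after the last dose and homogenized in water. HNMT, MAO-A and MAO-B were measured radioisotopically. MAO-A used 5-[2-14C]hydroxytryptamine as substrate; MAO-B used β-[ethyl-1-¹⁴C]phenylethylamine. Clorgyline and deprenyl (final 10^-9 M) were used as inhibitors. Protein was measured by the Lowry method.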

[7] = biological target: Histamine H3 receptor (Rattus norvegicus) (UniProt Q9QYN8); experiment: Antagonist activity at rat histamine H3 receptor assessed as reduction in serotonin level in rat cortex at 3 mg/kg, sc administered for 5 consecutive days measured at 24 hrs post last dose by RIA or ELISA method; format: organism-based
Summary of the method: as §3

[8] = biological target: Histamine H3 receptor (Rattus norvegicus) (UniProt Q9QYN8); experiment: Antagonist activity at rat histamine H3 receptor assessed as reduction in noradrenaline level in rat cortex at 3 mg/kg, sc administered for 5 consecutive days measured at 24 hrs post last dose by RIA or ELISA method; format: organism-based
Summary of the method: as §3

Rattus norvegicus [9] = experiment: Effect on cerebral MAO activity in rat at 3 mg/kg, sc administered for 5 consecutive days measured at 24 hrs post last dose by radioisotopic assay; format: functional, organism-based
Summary of the method: as §4

Histamine H3 receptor [10] = biological target: Histamine H3 receptor (Homo sapiens, UniProt Q9Y5N1); experiment: Displacement of [3H]-Nalpha-Methylhistamine from recombinant human histamine H3 receptor expressed in HEK293 cells after 1 hr by liquid scintillation counting analysis; format: cell-based
Sequence of Histamine H3 receptor (Homo sapiens, UniProt Q9Y5N1) (Q9Y5N1 whole entry): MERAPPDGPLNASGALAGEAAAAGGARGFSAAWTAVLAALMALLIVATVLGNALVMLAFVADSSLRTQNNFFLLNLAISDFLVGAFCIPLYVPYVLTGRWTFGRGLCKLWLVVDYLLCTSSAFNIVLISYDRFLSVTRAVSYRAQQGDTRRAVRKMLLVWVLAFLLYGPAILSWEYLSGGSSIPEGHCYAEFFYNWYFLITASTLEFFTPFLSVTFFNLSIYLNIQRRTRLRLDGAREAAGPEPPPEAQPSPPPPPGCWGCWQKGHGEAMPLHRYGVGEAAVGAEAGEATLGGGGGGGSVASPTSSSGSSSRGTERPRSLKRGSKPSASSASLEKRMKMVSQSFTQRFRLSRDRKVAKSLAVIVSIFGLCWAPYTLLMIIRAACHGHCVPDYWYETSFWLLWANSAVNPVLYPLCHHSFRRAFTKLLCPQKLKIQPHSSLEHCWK

[11] = biological target: Histamine H3 receptor (Rattus norvegicus) (UniProt Q9QYN8); experiment: Antagonist activity at rat histamine H3 receptor assessed as reduction in histamine level in rat cortex at 3 mg/kg, sc administered for 5 consecutive days measured at 24 hrs post last dose by RIA or ELISA method; format: organism-based
Summary of the method: as §3

Histamine H3 receptor [12] = biological target: Histamine H3 receptor (Rattus norvegicus, UniProt Q9QYN8); experiment: Displacement of [3H]-Nalpha-Methylhistamine from rat histamine H3 receptor expressed in HEK293T cell membranes after 120 mins by liquid scintillation counting analysis
Sequence of Histamine H3 receptor (Rattus norvegicus, UniProt Q9QYN8) (Q9QYN8 whole entry): as the sequence (Q9QYN8 whole entry) above

Homo sapiens = species: Homo sapiens; experiment: Selectivity ratio of Ki for recombinant human histamine H4 receptor expressed in CHO cell membranes to Ki for recombinant human histamine H3 receptor expressed in HEK293 cells; format: cell-based
Histamine H1 receptor [13] = biological target: T1, Histamine H1 receptor; experiment: as §2; format: tissue-based; details: read-out: pA2 (converted)
Rattus norvegicus [14] = experiment: Reduction in pellet consumption in Wistar rat at 3 mg/kg, sc administered daily for 5 days relative to control; format: functional; design: scale not given: the % may be the effect or the level left
Summary of the method: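 Male rats aged 9-10 weeks were housed singly in metabolic cages with free access to feed and water. Wistar rats were used for one compound and Lewis rats for the others. After 1 day of adaptation, baseline intake was averaged over 3 days. Dosing was 3 mg kg⁻¹ per day s.c. for 5 days (n = 8), with saline controls (0.2 ml per day). Intake was recorded each morning as g feed per 100 g body mass.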

Histamine H3 receptor [15] = biological target: T2, Histamine H3 receptor; experiment: Antagonist activity at histamine H3 receptor in guinea pig jejunum assessed as effect on […] inhibition of electrically evoked contraction treated 20 mins after […] and measured after 1 hr equilibration followed by compound wash out every 10 mins; format: tissue-based; details: read-out: pA2 (converted)
Summary of the method: as §1

With `N=C(N)N(CCCCN1CCN(CCCCCCCOc2ccccc2)CC1)Cc1ccc(C(F)(F)F)cc1` the Kb (Histamine H1 receptor [1]) was 347 nM.

In the case of `c1ccc(OCCCCCCCN2CCN(CCCCCCCOc3ccccc3)CC2)cc1`, the Kb (Histamine H3 receptor [2]) is reported as 1660 nM and the pA2 [3] is reported as “inactive”.

With `O=C(c1ccc(OCCCc2c[nH]cn2)cc1)C1CC1` the Activity (Rattus norvegicus [4]) was “Active”.

With `N=C(N)N(CCCCN1CCN(CCCCCCCOc2ccccc2)CC1)Cc1ccccc1` the Activity [5] was “Active”, the Ki (Histamine H4 receptor) was 3240 nM and the Activity (Rattus norvegicus [6]) was “inactive”. The Kb (Histamine H1 receptor [1]) was 200 nM, the Activity [7] was “Active” and the Activity [8] was “inactive”. The Activity (Rattus norvegicus [9]) was “inactive”, the Ki (Histamine H3 receptor [10]) was 158 nM and the Activity [11] was “inactive”. The Activity (Rattus norvegicus [4]) was “Active”, the Ki (Histamine H3 receptor [12]) was 12.6 nM and the Ratio Ki (Homo sapiens) was 20.9.

Work on `N=C(N)N(CCCCN1CCC(CCCCCCCOc2ccccc2)CC1)Cc1ccc(C(F)(F)F)cc1` yielded a Kb (Histamine H3 receptor [2]) of 12.6 nM and a Kb (Histamine H1 receptor [13]) of 64.6 nM.

`S=C(NC1CCCCC1)N1CCC(c2cnc[nH]2)CC1` [THIOPERAMIDE] was tested, and the Kb (Histamine H3 receptor [2]) was 1.05 nM.

`N=C(N)N(CCCCCCCOc1ccccc1)Cc1ccccc1` was tested, and the Kb (Histamine H3 receptor [2]) was 1660 nM and the Kb (Histamine H1 receptor [13]) was 158 nM.

`N=C(N)N(CCCCN1CCN(CCCCN(Cc2ccc(C(F)(F)F)cc2)C(=N)N)CC1)Cc1ccc(C(F)(F)F)cc1` showed a Kb (Histamine H3 receptor [2]) of 10.2 nM and a Kb (Histamine H1 receptor [13]) of 60.3 nM.

`N=C(NCCCCN1CCN(CCCCCCCOc2ccccc2)CC1)NCc1ccc(C(F)(F)F)cc1` gave a Kb (Histamine H3 receptor [2]) of 10.7 nM and a Kb (Histamine H1 receptor [13]) of 66.1 nM.

With `N=C(N)N(CCCCN1CCN(CCCCCCCOc2ccccc2)CC1)Cc1ccc([N+](=O)[O-])cc1` the Activity [5] was “Active”, the Ki (Histamine H4 receptor) was 1200 nM and the Activity (Rattus norvegicus [6]) was “inactive”. For the same compound, the Kb (Histamine H1 receptor [1]) was 224 nM, the Activity [7] was “Active” and the Activity [8] was “inactive”. The Activity (Rattus norvegicus [14]) was 10%, the Kb (Histamine H3 receptor [15]) was 3.72 nM and the Activity (Rattus norvegicus [9]) was “inactive”. The Ki (Histamine H3 receptor [10]) was 145 nM, the Activity [11] was “inactive” and the Ki (Histamine H3 receptor [12]) was 15.8 nM. For the same compound, the Ratio Ki (Homo sapiens) was 8.3.

For `N=C(N)N(CCCCC1CCN(CCCCCCCOc2ccccc2)CC1)Cc1ccc(C(F)(F)F)cc1`, the Kb (Histamine H3 receptor [2]) was 4.47 nM and the Kb (Histamine H1 receptor [13]) was 126 nM.

`N=C(N)N(CCCCN1CCN(CCCCCCCOc2ccccc2)CC1)Cc1ccc(Cl)cc1` was tested, and the Activity [5] was “Active”, the Ki (Histamine H4 receptor) was 1070 nM and the Activity (Rattus norvegicus [6]) was “inactive”. The Kb (Histamine H1 receptor [1]) was 240 nM, the Activity [7] was “Active” and the Activity [8] was “inactive”. For the same compound, the Kb (Histamine H3 receptor [15]) was 15.8 nM, the Activity (Rattus norvegicus [9]) was “inactive” and the Ki (Histamine H3 receptor [10]) was 275 nM. The Activity [11] was “inactive”, the Activity (Rattus norvegicus [4]) was 13.5% and the Ki (Histamine H3 receptor [12]) was 25.1 nM. For the same compound, the Ratio Ki (Homo sapiens) was 3.9.

`N=C(NCCCCN1CCN(CCCCCCCOc2ccccc2)CC1)NCc1ccccc1` gave a Kb (Histamine H3 receptor [2]) of 7.94 nM and a Kb (Histamine H1 receptor [13]) of 79.4 nM.

For `N#C/N=C(\N)N(CCCCN1CCN(CCCCCCCOc2ccccc2)CC1)Cc1ccccc1`, the Kb (Histamine H3 receptor [2]) was 50.1 nM and the Kb (Histamine H1 receptor [13]) was 107 nM.
